Data taken from ChEMBL document CHEMBL4265871, “Novel alkylated azoles as potent antifungals” (Eur J Med Chem, 2017).
Values after ≈ are worked out from the molar mass of the structure shown.

Tests used:
[1] = tested on: Candida albicans; assay: Antifungal activity against ITC and FLC-susceptible Candida albicans ATCC MYA-2310 incubated for 48 hrs by modified CLSI M27-A3 protocol based method; type: functional; details: ATCC MYA-2310, 48 h
[2] = tested on: Candida albicans; assay: Antifungal activity against ITC and FLC-susceptible Candida albicans ATCC MYA-2876 incubated for 48 hrs by modified CLSI M27-A3 protocol based method; type: functional; details: ATCC MYA-2876, 48 h
Method in brief: (§1)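 Because these Candida strains show trailing growth, MIC-2 was read, meaning 50% growth inhibition. Caspofungin and voriconazole were tested here; other controls came from earlier work.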

[3] = Selectivity index, ratio of EC50 for toxicity in human BEAS2B cells to MIC50 for antifungal activity against ITC and FLC-susceptible Candida albicans ATCC MYA-2876; type: cell-based; details: BEAS-2B cells, read-out: Selectivity Index
Method in brief: (§2)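 Ratio of the compound's EC50 against BEAS-2B cells to its MIC against the named C. albicans strain. […] For C. albicans strains other than ATCC 10231, trailing growth meant MIC-2 was taken, meaning 50% growth inhibition.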

[4] = Selectivity index, ratio of EC50 for toxicity in human A549 cells to MIC50 for antifungal activity against ITC and FLC-susceptible Candida albicans ATCC MYA-2310; type: cell-based; details: read-out: Selectivity Index
Method in brief: (§3)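 Selectivity index is the EC50 against the mammalian line (A549 or BEAS-2B) divided by the MIC against the given fungal strain.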

[5] = tested on: Candida parapsilosis; assay: Antifungal activity against Candida parapsilosis ATCC 22019 incubated for 48 hrs by modified CLSI M27-A3 protocol based method; type: functional; details: Lodderomyces parapsilosis, ATCC 22019, 48 h; read-out: MIC100
Method in brief: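 For C. albicans ATCC 10231, C. krusei ATCC 6258 and C. parapsilosis ATCC 22019, MIC-0 was read, meaning complete growth inhibition. For azole controls, MIC-2 (50% growth inhibition) was reported instead. Caspofungin and voriconazole were tested here; other controls came from earlier work.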

[6] = Selectivity index, ratio of EC50 for toxicity in human A549 cells to MIC50 for antifungal activity against ITC and FLC-resistant Candida albicans ATCC MYA-90819; type: cell-based; details: read-out: Selectivity Index; method in brief: as §3
[7] = Hemolytic activity in mouse erythrocytes assessed as hemolysis level at 125 ug/ml incubated for 1 hr at 37 degC; type: ADME, cell-based, Erythrocyte; details: read-out: Activity
Method in brief: (§4)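 Mouse erythrocytes incubated 1 h at 37 °C with test agents over 1.95 to 125 µg/mL. Percent lysis is read for each concentration.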

[8] = Selectivity index, ratio of […] for toxicity in human BEAS2B cells to MIC50 for antifungal activity against Aspergillus nidulans ATCC 38163; type: cell-based; details: BEAS-2B cells, read-out: Selectivity Index
[9] = Selectivity index, ratio of EC50 for toxicity in human A549 cells to MIC50 for antifungal activity against ITC and FLC-resistant Candida albicans ATCC MYA-1003; type: cell-based; details: read-out: Selectivity Index; method in brief: as §3
[10] = Selectivity index, ratio of EC50 for toxicity in human A549 cells to MIC50 for antifungal activity against Candida albicans ATCC 64124; type: cell-based; details: read-out: Selectivity Index; method in brief: as §3
[11] = tested on: Aspergillus nidulans; assay: Antifungal activity against Aspergillus nidulans ATCC 38163 incubated for 48 hrs by CLSI M38-A2 protocol based method; type: functional; details: ATCC 38163, 48 h, read-out: MIC100
[12] = Selectivity index, ratio of EC50 for toxicity in human BEAS2B cells to MIC100 for antifungal activity against Candida albicans ATCC 10231; type: cell-based; details: BEAS-2B cells, read-out: Selectivity Index; method in brief: as §3
[13] = Selectivity index, ratio of […] for toxicity in human A549 cells to MIC50 for antifungal activity against Aspergillus nidulans ATCC 38163; type: cell-based; details: read-out: Selectivity Index
[14] = Selectivity index, ratio of EC50 for toxicity in human BEAS2B cells to MIC for antifungal activity against Candida parapsilosis ATCC 22019; details: BEAS-2B cells
[15] = Selectivity index, ratio of EC50 for toxicity in human A549 cells to MIC for antifungal activity against Candida parapsilosis ATCC 22019
[16] = Toxicity in human BEAS2B cells assessed as reduction in cell viability incubated for 24 hrs by resazurin dye based assay; details: BEAS-2B cells
Method in brief: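 Toxicity tested in the nucleated lines A549 and BEAS-2B to give EC50 values. Selectivity index is EC50 against the mammalian line divided by the MIC against a given fungal strain.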

[17] = tested on: Candida albicans; assay: Antifungal activity against ITC and FLC-resistant Candida albicans ATCC 1237 incubated for 48 hrs by modified CLSI M27-A3 protocol based method; type: functional; details: ATCC 1237, 48 h; method in brief: as §1
[18] = Selectivity index, ratio of […] for toxicity in human A549 cells to MIC50 for antifungal activity against Aspergillus flavus ATCC MYA-3631; type: cell-based; details: read-out: Selectivity Index
[19] = tested on: Nakaseomyces glabratus; assay: Antifungal activity against Candida glabrata ATCC 2001 incubated for 48 hrs by modified CLSI M27-A3 protocol based method; type: functional; details: ATCC 2001, 48 h
[20] = Selectivity index, ratio of […] for toxicity in human BEAS2B cells to MIC50 for antifungal activity against Aspergillus terreus ATCC MYA-3633; type: cell-based; details: BEAS-2B cells, read-out: Selectivity Index
[21] = Selectivity index, ratio of EC50 for toxicity in human A549 cells to MIC50 for antifungal activity against Candida glabrata ATCC 2001; type: cell-based; details: read-out: Selectivity Index; method in brief: as §3
[22] = Selectivity index, ratio of EC50 for toxicity in human A549 cells to MIC50 for antifungal activity against Candida krusei ATCC 6258
[23] = Selectivity index, ratio of EC50 for toxicity in human A549 cells to MIC50 for antifungal activity against ITC and FLC-resistant Candida albicans ATCC 1237; type: cell-based; details: read-out: Selectivity Index; method in brief: as §3
[24] = Hemolytic activity in mouse erythrocytes assessed as hemolysis level at 15.6 ug/ml incubated for 1 hr at 37 degC; type: ADME, cell-based, Erythrocyte; details: read-out: Activity; method in brief: as §4
[25] = Selectivity index, ratio of EC50 for toxicity in human BEAS2B cells to MIC50 for antifungal activity against ITC and FLC-resistant Candida albicans ATCC MYA-90819; type: cell-based; details: BEAS-2B cells, read-out: Selectivity Index; method in brief: as §2
[26] = Hemolytic activity in mouse erythrocytes assessed as hemolysis level at 7.8 ug/ml incubated for 1 hr at 37 degC; type: ADME, cell-based, Erythrocyte; details: read-out: Activity; method in brief: as §4
[27] = in vitro; details: mouse, mouse erythrocytes
[28] = tested on: Aspergillus flavus; assay: Antifungal activity against Aspergillus flavus ATCC MYA-3631 incubated for 48 hrs by CLSI M38-A2 protocol based method; type: functional; details: ATCC MYA-3631, 48 h, read-out: MIC100
[29] = tested on: Candida albicans; assay: Antifungal activity against ITC and FLC-resistant Candida albicans ATCC MYA-1003 incubated for 48 hrs by modified CLSI M27-A3 protocol based method; type: functional; details: ATCC MYA-1003, 48 h; method in brief: as §1
[30] = Hemolytic activity in mouse erythrocytes assessed as hemolysis level at 1.95 ug/ml incubated for 1 hr at 37 degC; type: ADME, cell-based, Erythrocyte; details: read-out: Activity; method in brief: as §4
[31] = Selectivity index, ratio of EC50 for toxicity in human BEAS2B cells to MIC50 for antifungal activity against Candida albicans ATCC 64124; type: cell-based; details: BEAS-2B cells, read-out: Selectivity Index; method in brief: as §3
[32] = Selectivity index, ratio of EC50 for toxicity in human BEAS2B cells to MIC50 for antifungal activity against ITC and FLC-resistant Candida albicans ATCC 1237; type: cell-based; details: BEAS-2B cells, read-out: Selectivity Index; method in brief: as §3

SMILES	MIC50 [1] [µM]	MIC50 [2] [µM]	selectivity ratio [3]	selectivity ratio [4]	MIC [5] [µM]	selectivity ratio [6]	hemolysis at 1 h, 125 ug/ml [7] [%]	selectivity ratio [8]	selectivity ratio [9]	selectivity ratio [10]	MIC [11] [µM]	selectivity ratio [12]	selectivity ratio [13]	selectivity ratio [14]	selectivity ratio [15]	EC50 at 24 h [16] [µg/mL]	MIC50 [17] [µM]	selectivity ratio [18]	MIC50 [19] [µM]	selectivity ratio [20]	other results
CCCCCCC(O)(Cn1cncn1)c1ccc(Cl)cc1Cl (stereo unspecified)	5.7 (≈ 1.95 µg/mL)	2.8 (≈ 0.958 µg/mL)	29	10	< 0.09	10	105	58	21	10	1.4 (≈ 0.479 µg/mL)	117	42	933	667	28 (≈ 81.8 µM)	5.7 (≈ 1.95 µg/mL)	5	5.7 (≈ 1.95 µg/mL)	7	selectivity ratio [21]: 10; selectivity ratio [22]: 667; selectivity ratio [23]: 10; hemolysis at 1 h, 15.6 ug/ml [24]: 105%; selectivity ratio [25]: 14; hemolysis at 1 h, 7.8 ug/ml [26]: 1.6%; hemolysis at 1 h, 62.5 ug/ml [27]: 98%; MIC [28]: 11.4 µM (≈ 3.9 µg/mL); MIC50 [29]: 2.8 µM (≈ 0.958 µg/mL); hemolysis at 1 h, 1.95 ug/ml [30]: 0%; selectivity ratio [31]: 14; selectivity ratio [32]: 14
CCCCC(O)(Cn1cncn1)c1ccc(F)cc1F (stereo unspecified)	112 (≈ 31.4 µg/mL)	27.7 (≈ 7.79 µg/mL)	5	1	< 0.11	2	0	19	8	2	6.9 (≈ 1.94 µg/mL)	19	16	1200	1040	36 (≈ 128 µM)	55.5 (≈ 15.6 µg/mL)	2	112 (≈ 31.4 µg/mL)	2	selectivity ratio [21]: 1; selectivity ratio [22]: 522; selectivity ratio [23]: 2; hemolysis at 1 h, 15.6 ug/ml [24]: 0%; selectivity ratio [25]: 2; hemolysis at 1 h, 7.8 ug/ml [26]: 0%; hemolysis at 1 h, 62.5 ug/ml [27]: 0%; MIC [28]: 55.5 µM (≈ 15.6 µg/mL); MIC50 [29]: 13.9 µM (≈ 3.91 µg/mL); hemolysis at 1 h, 1.95 ug/ml [30]: 0%; selectivity ratio [31]: 2; selectivity ratio [32]: 2
CCCCCCC(O)(Cn1cncn1)c1ccccc1F (stereo unspecified)	3.3 (≈ 0.962 µg/mL)	3.3 (≈ 0.962 µg/mL)	32	32	0.41 (≈ 0.119 µg/mL)	130	85.6	65	8	1	1.6 (≈ 0.466 µg/mL)	16	65	261	261	> 31.3	3.3 (≈ 0.962 µg/mL)	1 to 2	3.3 (≈ 0.962 µg/mL)	8	selectivity ratio [21]: 32; selectivity ratio [22]: 522; selectivity ratio [23]: 32; hemolysis at 1 h, 15.6 ug/ml [24]: 0%; selectivity ratio [25]: 130; hemolysis at 1 h, 7.8 ug/ml [26]: 0%; hemolysis at 1 h, 62.5 ug/ml [27]: 28.8%; MIC [28]: 53.5 to 107 µM (≈ 15.6 to 31.3 µg/mL); MIC50 [29]: 13.4 µM (≈ 3.9 µg/mL); hemolysis at 1 h, 1.95 ug/ml [30]: 0%; selectivity ratio [31]: 1; selectivity ratio [32]: 32
